In general, inhibition refers to the relative decrease from the control value, in per cent.

The subject of test [1] is Rattus norvegicus. As to the kind of experiment: Antiinflammatory activity in rat assessed as inhibition of carrageenan-induced hind paw edema at 100 mg/kg, po administered 1 hr before carrageenan-challenge measured after 1 hr. Type of test: functional. The essentials: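 Rats (n = 6 per group) were dosed orally, with the vehicle group given 1% w/v gum acacia at 10 ml/kg p.o. One hour after dosing, 0.1 ml of 1% w/v carrageenan was injected subplantar into the hind paw. Paw volume was measured by plethysmometer volume displacement, immersing the paw to the lateral malleolus, at 1, 3 and 6 h after carrageenan.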
(In the carrageenan paw model, swelling and tenderness develop within hours.)

For test [2], the system named is Rattus norvegicus. Kind of test: Antiinflammatory activity in rat assessed as inhibition of carrageenan-induced hind paw edema at 100 mg/kg, po administered 1 hr before carrageenan-challenge measured after 6 hrs.
In test [3] the test system is Rattus norvegicus. Kind of test: Antiinflammatory activity in rat assessed as inhibition of carrageenan-induced hind paw edema at 100 mg/kg, po administered 1 hr before carrageenan-challenge measured after 3 hrs.
In test [4] the target is T1, Prostaglandin G/H synthase 1 (Ovis aries) (UniProt P05979).
T1 sequence (whole entry): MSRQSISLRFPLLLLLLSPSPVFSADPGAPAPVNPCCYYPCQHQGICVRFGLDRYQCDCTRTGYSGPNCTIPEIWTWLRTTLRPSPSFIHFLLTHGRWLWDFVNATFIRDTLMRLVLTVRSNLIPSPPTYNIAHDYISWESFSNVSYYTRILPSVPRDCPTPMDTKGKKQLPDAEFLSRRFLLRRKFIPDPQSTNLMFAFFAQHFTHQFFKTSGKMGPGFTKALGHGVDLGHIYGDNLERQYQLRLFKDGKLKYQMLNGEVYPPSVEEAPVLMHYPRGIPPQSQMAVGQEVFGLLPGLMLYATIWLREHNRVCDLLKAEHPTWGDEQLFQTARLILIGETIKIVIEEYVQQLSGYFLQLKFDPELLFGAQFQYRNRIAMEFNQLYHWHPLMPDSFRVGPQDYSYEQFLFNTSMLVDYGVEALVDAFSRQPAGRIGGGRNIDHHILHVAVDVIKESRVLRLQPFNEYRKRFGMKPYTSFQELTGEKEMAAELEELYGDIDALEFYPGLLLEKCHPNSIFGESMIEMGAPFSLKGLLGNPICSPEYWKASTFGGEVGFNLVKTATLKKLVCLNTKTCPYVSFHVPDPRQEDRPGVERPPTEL
As to the kind of experiment: Inhibition of ovine COX1 peroxidase activity assessed as appearance of oxidized N,N,N,N'-tetramethyl-p-phenylenediamine by colorimetric analysis relative to control. The arrangement: concentration or dose not given beside the values. To be noted: concentration not given here. The gist of the method:
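Colorimetric ovine COX inhibitor screening kit: assay buffer, heme, COX-1 enzyme and sample (0.1 mM), with peroxidase activity read by absorbance at 590 nm. Percent inhibition = (1 − T/C) × 100, where C is the uninhibited well. Determinations were run in duplicate.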

For test [5], the system named is Radical scavenging activity. As to the kind of experiment: Antioxidant activity of the compound assessed as DPPH radical scavenging activity at 100 uM after 20 mins. Type of test: functional. The essentials:
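Sample solution (0.1 mM) was mixed with an equal volume of 0.1 mM DPPH in ethanol. After 20 min at room temperature, DPPH reduction was read as absorbance at 517 nm.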

Test [6] in a line: Antioxidant activity assessed as superoxide radical scavenging activity at 100 uM after 5 mins by NBT reduction assay. Type of test: functional. The essentials:
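Superoxide scavenging by NBT reduction in buffer (100 mM, pH 7.4) with NBT and sample (0.1 mM). The reaction was started by adding PMS, incubated 5 min at room temperature, and read by absorbance at 560 nm.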

Test [7] is described as follows: Antioxidant activity assessed as hydroxyl radical scavenging activity at 100 uM after 5 mins. Type of test: functional.

On to `COc1cc(OC)c(-c2ccnn2C)c(O)c1C(=O)c1cccc(F)c1`, for which the Activity amounted to 0.92 mL in the test on Rattus norvegicus [1], 1.63 mL in the test with Rattus norvegicus [2], 1.2 mL with Rattus norvegicus [3] and 34.5% in test [5]. Besides, in test [4], the inhibition was found to be 61.7%.
On to `O=C1O[C@H]([C@@H](O)CO)C(O)=C1O`, for which the Activity in test [6] stood at 78.3%; in test [5] it was 81.5%; in test [7] it was 52%.
In the case of `COc1ccc(C(=O)c2c(OC)cc(OC)c(-c3ccnn3C)c2O)cc1`, the Activity with Rattus norvegicus [1] is 0.89 mL; in the test with Rattus norvegicus [2], 0.99 mL; in the test with Rattus norvegicus [3], 0.89 mL; in test [5], 48.9%. The inhibition in test [4] stood at 61.4%.
Turning to `COc1cc(OC)c(-c2ccnn2C)c(O)c1C(=O)c1cccc(Cl)c1Cl`, the Activity was 0.9 mL in the test on Rattus norvegicus [1], 1.29 mL in the test on Rattus norvegicus [2], 1.39 mL in the test on Rattus norvegicus [3] and 29.6% in test [5]. Besides, the inhibition in test [4] was 58.3%.
Taken in the same sequence, the figures for `COc1cc(OC)c(-c2ccnn2C)c(O)c1C(=O)c1cccc(Br)c1` were 0.92 mL, 0.91 mL, 1 mL, 40.2% and 59.1%.
Regarding `COc1cc(OC)c(-c2ccnn2C)c(O)c1C(=O)c1cc(Cl)ccc1Cl`, the Activity is 1.01 mL in the test with Rattus norvegicus [1], 1.11 mL in the test with Rattus norvegicus [2], 1.1 mL in the test on Rattus norvegicus [3] and 31.2% in test [5]. The inhibition in test [4] was 52.4%.
The corresponding values for `COc1cc(OC)c(-c2ccnn2C)c(O)c1C(=O)c1cccc(C(F)(F)F)c1` are 0.93 mL, 1.55 mL, 1.44 mL, 28% and 55.8%.
Taken in the same sequence, the figures for `COc1cc(OC)c(-c2ccnn2C)c(O)c1C(=O)c1ccc(Cl)cc1Cl` were 0.59 mL, 1.62 mL, 1.22 mL, 26.1% and 61.7%.
Taken in the same sequence, the figures for `COc1cc(OC)c(-c2ccnn2C)c(O)c1C(=O)c1ccccc1F` were 1.1 mL, 0.96 mL, 1.06 mL, 31.5% and 58.3%.
Consider `COc1ccc2c(c1)c(CC(=O)O)c(C)n2C(=O)c1ccc(Cl)cc1` [INDOMETHACIN], for which the values for the Activity in the test on Rattus norvegicus [1], with Rattus norvegicus [2] and in the test with Rattus norvegicus [3] were 0.86 mL, 0.78 mL and 0.95 mL, respectively.
As for `COc1cc(OC)c(-c2ccnn2C)c(O)c1C(=O)c1ccccc1`, the Activity with Rattus norvegicus [1] amounted to 0.81 mL; in the test with Rattus norvegicus [2] it was 1.22 mL; in the test with Rattus norvegicus [3] it was 1.11 mL; in test [5] it was 36.2%. In addition, the inhibition in test [4] was determined as 57.5%.
Taken in the same sequence, the figures for `COc1cc(OC)c(-c2ccnn2C)c(O)c1C(=O)c1ccc(F)cc1F` were 1.12 mL, 1.17 mL, 1.05 mL, 43.6% and 55.8%.

The record behind these values is ChEMBL document CHEMBL2311521, “Design, synthesis, characterization and biological evaluation of novel pyrazole integrated benzophenones” (2013).
